Laboratory results from ChEMBL document CHEMBL2396576, “Identification of 1,6-dihydropyrazolo[4,3-c]carbazoles and 3,6-dihydropyrazolo[3,4-c]carbazoles as new Pim kinase inhibitors” (Bioorg Med Chem, 2013).

Columns and labels:
[1] = biological target: T1, Serine/threonine-protein kinase pim-1 (Homo sapiens, UniProt P11309); assay: Inhibition of human PIM1 assessed as residual activity using RSRHSSYPAGT as substrate at 10 uM after 30 mins
Target sequence in this assay (P11309 whole entry, looked up): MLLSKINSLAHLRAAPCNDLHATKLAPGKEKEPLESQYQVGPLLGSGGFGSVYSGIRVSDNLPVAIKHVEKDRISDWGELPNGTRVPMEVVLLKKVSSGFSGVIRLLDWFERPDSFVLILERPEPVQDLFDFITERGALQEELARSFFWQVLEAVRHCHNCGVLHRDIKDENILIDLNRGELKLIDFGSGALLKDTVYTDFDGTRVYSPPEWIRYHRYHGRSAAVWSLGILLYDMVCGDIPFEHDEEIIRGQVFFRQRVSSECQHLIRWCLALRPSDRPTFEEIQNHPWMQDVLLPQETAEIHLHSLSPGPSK

[2] = system: LNCaP; assay: Antiproliferative activity against human LNCAP cells assessed as cell growth inhibition at 10 uM after 72 hrs by MTS assay; assay type: functional; settings: read-out: GI
How it was run: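 LNCaP cells grown in RPMI 1640 with 10% FCS at 37 °C, 5% CO2, seeded at 5000 per well. After 24 h, compound in DMSO (1% final) added at 10 µM for 72 h; DMSO controls. Viable cells by MTS absorbance at 490 nm; percent proliferation inhibition.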

[3] = system: PC-3; assay: Antiproliferative activity against human PC3 cells assessed as cell growth inhibition at 10 uM after 72 hrs by MTS assay; assay type: functional; settings: PC-3, 72 h, read-out: GI
How it was run: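 PC3 cells kept in RPMI 1640 plus 10% FCS (37 °C, 5% CO2) and plated at 2500 per well. Compound added 24 h later at 10 µM in DMSO (1% final), 72 h exposure, vehicle controls. MTS read at 490 nm; percent inhibition of proliferation.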

[4] = biological target: T2, Serine/threonine-protein kinase pim-3 (Homo sapiens, UniProt Q86V86); assay: Inhibition of human PIM3 assessed as residual activity using RSRHSSYPAGT as substrate at 1 uM after 30 mins
[5] = biological target: T1, Serine/threonine-protein kinase pim-1; assay: Inhibition of human PIM1 using RSRHSSYPAGT as substrate after 30 mins
Target sequence in this assay (P11309 whole entry): as the sequence (P11309 whole entry, looked up) above

[6] = biological target: T2, Serine/threonine-protein kinase pim-3; assay: Inhibition of human PIM3 assessed as residual activity using RSRHSSYPAGT as substrate at 10 uM after 30 mins
[7] = biological target: T1, Serine/threonine-protein kinase pim-1; assay: Inhibition of human PIM1 assessed as residual activity using RSRHSSYPAGT as substrate at 1 uM after 30 mins
Target sequence in this assay (P11309 whole entry, looked up): as the sequence (P11309 whole entry, looked up) above

[8] = biological target: Serine/threonine-protein kinase pim-2 (Homo sapiens) (UniProt Q9P1W9); assay: Inhibition of human PIM2 assessed as residual activity using RSRHSSYPAGT as substrate at 10 uM after 30 mins
[9] = biological target: T2, Serine/threonine-protein kinase pim-3; assay: Inhibition of human PIM3 using RSRHSSYPAGT as substrate after 30 mins
[10] = biological target: Serine/threonine-protein kinase pim-2 (Homo sapiens) (UniProt Q9P1W9); assay: Inhibition of human PIM2 assessed as residual activity using RSRHSSYPAGT as substrate at 1 uM after 30 mins
[11] = system: PC-3; assay: Antiproliferative activity against human PC3 cells assessed as cell growth inhibition after 72 hrs by MTS assay; assay type: functional, cell-based; settings: PC-3, 72 h

Sequence of Serine/threonine-protein kinase pim-2 (Homo sapiens) (Q9P1W9 whole entry, looked up): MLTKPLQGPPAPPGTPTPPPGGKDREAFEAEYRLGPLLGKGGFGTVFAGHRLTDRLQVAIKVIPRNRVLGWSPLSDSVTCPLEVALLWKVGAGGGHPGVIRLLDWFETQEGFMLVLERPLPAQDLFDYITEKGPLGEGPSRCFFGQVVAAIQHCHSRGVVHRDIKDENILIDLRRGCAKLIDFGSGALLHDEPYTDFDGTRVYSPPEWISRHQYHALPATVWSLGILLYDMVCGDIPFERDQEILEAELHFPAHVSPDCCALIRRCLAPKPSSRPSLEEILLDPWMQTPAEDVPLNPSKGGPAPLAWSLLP

Compound | Activity [1] [%] | inhibition of growth at 10 µM [2] [%] | inhibition of growth at 10 µM [3] [%] | Activity [4] [%] | IC50 [5] [nM] | Activity [6] [%] | Activity [7] [%] | Activity [8] [%] | IC50 [9] [nM] | Activity [10] [%] | IC50 [11] [nM]
O=[N+]([O-])c1cc2[nH]ncc2c2c1[nH]c1ccc(Cl)cc12 | 39 | 0 | 50 | 26 | 200 | 19 | 48 | 54 | 230 | 57 | –
O=[N+]([O-])c1cc2n[nH]cc2c2c1[nH]c1ccccc12 | – | – | – | – | 40 | – | – | – | 100 | – | –
COc1ccc2[nH]c3c(N)cc4n[nH]cc4c3c2c1 | – | – | – | – | – | – | – | – | 600 | – | –
COc1ccc2[nH]c3c(N)cc4cn[nH]c4c3c2c1 | 43 | 8 | 28 | 46 | – | 14 | 93 | 70 | 700 | 120 | –
Nc1cc2[nH]ncc2c2c1[nH]c1ccccc12 | 16 | 56 | 56 | 66 | – | 20 | 61 | 71 | – | 96 | –
Nc1cc2cn[nH]c2c2c1[nH]c1ccccc12 | 54 | 28 | 31 | 63 | – | 20 | 98 | 78 | – | 116 | –
O=[N+]([O-])c1cc2cn[nH]c2c2c1[nH]c1ccccc12 | 26 | 45 | 59 | 22 | – | 16 | 44 | 46 | – | 76 | –
Nc1cc2[nH]ncc2c2c1[nH]c1ccc(Cl)cc12 | 8 | 27 | 45 | 28 | 1100 | 7 | 45 | 34 | 110 | 107 | –
COc1ccc2[nH]c3c([N+](=O)[O-])cc4c[nH]nc4c3c2c1 | – | – | – | – | 220 | – | – | – | 110 | – | –
O=[N+]([O-])c1cc2c[nH]nc2c2c1[nH]c1ccccc12 | – | – | – | – | 400 | – | – | – | 210 | – | –
COc1ccc2[nH]c3c([N+](=O)[O-])cc4[nH]ncc4c3c2c1 | 13 | 27 | 74 | 21 | – | 11 | 29 | 35 | – | 54 | 2300
O=[N+]([O-])c1cc2[nH]ncc2c2c1[nH]c1ccccc12 | 15 | 38 | 85 | 28 | – | 17 | 14 | 38 | – | 49 | 3000
O=[N+]([O-])c1cc2cn[nH]c2c2c1[nH]c1ccc(Cl)cc12 | 60 | 28 | 51 | 50 | – | 38 | 69 | 93 | 90 | 90 | –
COc1ccc2[nH]c3c([N+](=O)[O-])cc4cn[nH]c4c3c2c1 | 39 | 19 | 29 | 28 | – | 23 | 41 | 72 | – | 77 | –
Nc1cc2cn[nH]c2c2c1[nH]c1ccc(Cl)cc12 | 29 | 35 | 43 | 55 | – | 14 | 85 | 79 | – | 115 | –
COc1ccc2[nH]c3c([N+](=O)[O-])cc4n[nH]cc4c3c2c1 | – | – | – | – | 150 | – | – | – | 110 | – | –
COc1ccc2[nH]c3c(N)cc4[nH]ncc4c3c2c1 | 23 | 39 | 46 | 51 | – | 16 | 70 | 54 | – | 123 | –
